Measurements taken from ChEMBL document CHEMBL1140973, “New Pd(II) complexes of the synthesized 1-N-substituted thiosemicarbazones of 3-indole carboxaldehyde: characterization and antiamoebic assessment against E. histolytica” (Eur J Med Chem, 2008).

Key:
[1] = tested on: Entamoeba histolytica; test: Antiamoebic activity against Entamoeba histolytica HM1:IMSS after 72 hrs by microplate method; format: functional, organism-based
Method in brief: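 E. histolytica HM1:IMSS trophozoites in a microplate assay. Samples in DMSO plus medium (1 mg/mL), diluted to 0.1 mg/mL, then twofold serial dilutions. Inoculum 1.7 × 10^4 amoebae/well (viability by trypan blue), N2-gassed, 37 °C for 72 h. Cells methanol-fixed, eosin-stained, dye released in 0.1 N NaOH, OD 490 nm. % inhibition vs untreated control against log dose; IC50 by linear regression.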

[2] = tested on: HEK293 (human); test: Cytotoxicity against human HEK293 cells after 44 hrs by MTT assay; details: HEK293, 44 h
[3] = Safety index, IC50 for transformed human kidney epithelial cells to IC50 for Entamoeba histolytica HM1:IMSS
[4] = Safety index, IC50 for human […] to IC50 for Entamoeba histolytica HM1:IMSS; format: toxicity, cell-based; details: read-out: Ratio IC50
Method in brief: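 Safety index = IC50 in human kidney epithelial cells (MTT, 44 h + 4 h) divided by IC50 against E. histolytica HM1:IMSS (microplate eosin assay, 72 h).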

## Cc1ccc(NC(=S)N/N=C\c2c[nH]c3ccccc23)cc1
[1]
  IC50: 3.25 µM
[2]
  IC50: > 100 µM
[3]
  selectivity ratio: > 30.8

## CCCCNC(=S)N/N=C\c1c[nH]c2ccccc12
[1]
  IC50: 4.09 µM
[2]
  IC50: > 100 µM
[3]
  selectivity ratio: > 24.4

## Cc1ccccc1NC(=S)N/N=C\c1c[nH]c2ccccc12
[1]
  IC50: 2.05 µM
[2]
  IC50: > 100 µM
[3]
  selectivity ratio: > 48.8

## CC(C)NC(=S)N/N=C\c1c[nH]c2ccccc12
[1]
  IC50: 7.64 µM
[2]
  IC50: > 100 µM
[3]
  selectivity ratio: > 13.1

## S=C(NCc1ccccc1Cl)N/N=C\c1c[nH]c2ccccc12
[1]
  IC50: 3.28 µM
[2]
  IC50: > 100 µM
[3]
  selectivity ratio: > 30.5

## CCCNC(=S)N/N=C\c1c[nH]c2ccccc12
[1]
  IC50: 6.84 µM
[2]
  IC50: > 100 µM
[3]
  selectivity ratio: > 14.6

## CN(Cc1ccccc1)C(=S)N/N=C\c1c[nH]c2ccccc12
[1]
  IC50: 2.46 µM
[2]
  IC50: > 100 µM
[3]
  selectivity ratio: > 40.6

## Cc1cccc(NC(=S)N/N=C\c2c[nH]c3ccccc23)c1
[1]
  IC50: 1.29 µM
[2]
  IC50: > 100 µM
[3]
  selectivity ratio: > 77.5

## CCN(CC)C(=S)N/N=C\c1c[nH]c2ccccc12
[1]
  IC50: 2.58 µM
[2]
  IC50: > 100 µM
[3]
  selectivity ratio: > 38.8

## Cc1ncc([N+](=O)[O-])n1CCO [METRONIDAZOLE]
[2]
  IC50: > 100 µM
[3]
  selectivity ratio: > 55.2

## Fc1ccc(NC(=S)N/N=C\c2c[nH]c3ccccc23)c(F)c1
[1]
  IC50: 6.05 µM
[4]
  selectivity ratio: > 16.5

## NC(=S)N/N=C\c1c[nH]c2ccccc12
[1]
  IC50: 11.5 µM
[2]
  IC50: > 100 µM
[3]
  selectivity ratio: > 8.68

## CCCCN(C)C(=S)N/N=C\c1c[nH]c2ccccc12
[1]
  IC50: 5.5 µM
[2]
  IC50: > 100 µM
[3]
  selectivity ratio: > 18.2

## CC(C)CNC(=S)N/N=C\c1c[nH]c2ccccc12
[1]
  IC50: 5.76 µM
[2]
  IC50: > 100 µM
[3]
  selectivity ratio: > 17.4
